# Assay outcomes deposited in PubChem by several laboratories.
# Rows were chosen to be rich in hits. Some 0.63% of all compounds tested hit in one or more screens of this group.
# Pemphigus Ab inh: blocks pemphigus antibody binding to human desmoglein-3; DSG3-coupled beads, scFv-anti-DSG3-GFP binding, flow cytometry; stronger effect = lower value; binding (percent of control), % at 10 µM; AID 588358; hit rate 0.48% among 310,000;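 active = binding more than 3 SD below its plate's average and above zero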
# Target sequence (P32926 whole entry, looked up): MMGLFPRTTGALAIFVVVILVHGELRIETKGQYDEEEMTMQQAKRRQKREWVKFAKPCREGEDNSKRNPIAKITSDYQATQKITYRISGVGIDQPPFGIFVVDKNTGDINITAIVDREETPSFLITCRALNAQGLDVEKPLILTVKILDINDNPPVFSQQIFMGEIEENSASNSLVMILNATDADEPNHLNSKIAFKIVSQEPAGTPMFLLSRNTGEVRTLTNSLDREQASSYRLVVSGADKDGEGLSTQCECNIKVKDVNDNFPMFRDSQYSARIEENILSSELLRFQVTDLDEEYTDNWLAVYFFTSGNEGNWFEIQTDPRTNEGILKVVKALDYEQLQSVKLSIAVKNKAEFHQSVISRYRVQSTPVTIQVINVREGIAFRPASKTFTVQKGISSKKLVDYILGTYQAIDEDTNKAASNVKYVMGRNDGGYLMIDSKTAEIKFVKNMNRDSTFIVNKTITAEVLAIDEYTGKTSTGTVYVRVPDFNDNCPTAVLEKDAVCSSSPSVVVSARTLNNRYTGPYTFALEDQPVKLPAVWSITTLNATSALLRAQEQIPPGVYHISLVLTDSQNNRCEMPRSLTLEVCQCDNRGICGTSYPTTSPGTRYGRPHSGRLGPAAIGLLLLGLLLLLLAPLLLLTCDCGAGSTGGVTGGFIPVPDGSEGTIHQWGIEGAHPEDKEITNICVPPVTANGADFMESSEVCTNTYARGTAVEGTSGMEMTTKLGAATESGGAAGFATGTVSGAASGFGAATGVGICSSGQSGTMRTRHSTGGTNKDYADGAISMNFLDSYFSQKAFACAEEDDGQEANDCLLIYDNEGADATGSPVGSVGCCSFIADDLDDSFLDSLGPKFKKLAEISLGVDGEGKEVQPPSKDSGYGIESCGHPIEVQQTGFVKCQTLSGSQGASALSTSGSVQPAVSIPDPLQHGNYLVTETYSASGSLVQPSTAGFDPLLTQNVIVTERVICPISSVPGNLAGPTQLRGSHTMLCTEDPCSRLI
# GSK3B inh: human GSK3beta kinase inhibition | P49841 | activity score (negative = inhibition), % at 10 µM | hit rate 0.038% among 300,000 | GST-GSK3beta kinase, ADP-Glo luminescence, 60 min; stronger effect = lower value;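 active = more than half of replicate wells score below -50%, meaning over 50% inhibition versus plate controls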;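 note: 0% = median DMSO wells and -100% = median GW8510 positive control wells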
#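 test system = GST-tagged human GSK3beta kinase, cell-free | reagent = 25 µM ATP with peptide substrate | dosing = one dose of 10 µM per compound | schedule = 60 min reaction, RT | detection = luminescent ADP-Glo measurement of ADP formed | control set = DMSO neutral wells and GW8510 at 20 µM as positive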
# STK33 kinase inh: human STK33 kinase inhibition; Q9BYT3; purified STK33, MBP phosphorylation, ADP-Glo luminescence; inhibition, % at 10 µM; hit rate 0.073% among 320,000; AID 2661;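 active = inhibition at or above 25%, using the most active replicate where run in duplicate; inactive = inhibition below 25%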
# GSK3 alpha inh: blocks human GSK-3 alpha kinase. hit rate 0.1% among 320,000. inhibition, % at 10 µM. P49840. ADP-Glo luminescence, 60 min. AID 2650;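 active = more than half of replicates show inhibition above 20%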;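 note: GST-tagged GSK-3 alpha with peptide substrate and 25 µM ATP; 0% = DMSO neutral wells and 100% = GW8510 positive control wells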
# MT1-MMP act inh: inhibitors of human MT1-MMP activation; P50281; HT1080 RFP-PRO-GFP cells, GFP/RFP ratio fluorescence, overnight; percent of plate control window, DMSO zero; GFP/RFP ratio change, % at 20 µM; hit rate 0.061% among 360,000; AID 651647;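 active = GFP/RFP ratio change of at least 30% with cell ATP level not reduced by more than half and red fluorescence within 50% of control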
#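 Material: RFP-PRO-GFP reporter HT1080 cells. Dosing: single-point 20 µM compound, 1% DMSO. Controls: DMSO and RFP-L50D-GFP cell wells. Timing: cells overnight before dosing, compound overnight, 37 °C, 5% CO2. Measure: GFP/RFP fluorescence ratio.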
# Starred values were filed as active, the others as inactive; . = no result given.
SMILES,Pemphigus Ab inh,GSK3B inh,STK33 kinase inh,GSK3 alpha inh,MT1-MMP act inh
CCCCNC(=O)c1nc(C2CCN(S(=O)(=O)c3ccc(C(F)(F)F)cc3)CC2)oc1-c1ccccc1,.,.,.,.,-0.5
O=C(O)c1cc(-c2ccco2)nn1-c1ccc(Cl)cc1,101.3,2.7,.,.,-6.1
Cc1ccc(NC(=O)CSc2ccc(C(N)=O)cc2[N+](=O)[O-])cc1C,69.2*,6.5,0.7,8.0,1.1
COc1cccc(/C=C2/Sc3ccc(C(=O)NCCN4CCCC4)cc3NC2=O)c1,.,-67.4*,0.9,0.9,-0.1
c1cnc2nc3c4ccccc4c4ccccc4c3nc2c1,78.5*,.,.,.,-13.7
Cc1ccc(NCCC(=O)c2ccccc2)cc1Cl,89.1*,4.2,-1.8,-2.3,2.1
O=S1(=O)N[C@@H](Cc2ccccc2)COc2cccc(N3CCN(Cc4ccccc4F)CC3)c21,.,.,.,.,6.5
COc1cccc(C2c3c(oc4ccccc4c3=O)C(=O)N2Cc2ccco2)c1 (stereo unspecified),67.5*,0.6,-0.1,1.4,0.4
COCc1cc(C)nc(SCC(=O)Nc2cccc3cccnc23)c1C#N,23.3*,-1.4,0.8,-1.0,4.8
Fc1ccc2nc(C3CCCCN3Cc3nc(CC4CC4)no3)[nH]c2c1 (stereo unspecified),2.2*,1.6,-0.1,-7.4,.
CCCC(=O)Nc1ccc(Oc2ccc(NC(=O)CCC)cc2)cc1,55.4*,2.5,-2.8,-1.1,0.4
COC(=O)[C@@]12C[C@@H](CC(=O)NCc3ccccc3)C(=O)N(Cc3ccccc3)C1=CCC(C)(C)C2,.,.,.,.,-3.7
CCCC(=O)Nc1ccc(OCC(=O)OC)cc1,102.8,6.9,-0.8,-1.3,2.2
Nc1nc(NCCOCCO)nc(NC2CCCCC2)c1[N+](=O)[O-],123.7,-7.2,2.7,52.3*,.
COc1ccc2oc(/C=C/N(C)C)c(C(=O)c3ccc(Cl)cc3)c2c1,112.8,-2.3,-0.9,3.7,6.9
Cc1cccc(CC(=O)NCCS(=O)(=O)N2CCN(c3ccccc3)CC2)c1,98.4,.,.,.,1.2
CSc1ncccc1C(=O)OCc1ccc([N+](=O)[O-])cc1,79.4*,3.3,-0.2,-1.0,-3.8
COC(=O)C1=CN(c2ccc(OC)cc2OC)C(N)=C(C#N)C1c1cccc([N+](=O)[O-])c1 (stereo unspecified),.,.,.,.,18.4
COc1ccc(N(C)C(=O)CCC(=O)Nc2ccc3nc(N4CCOCC4)cc(C)c3c2)c(OC)c1,89.4*,1.4,-0.7,0.2,1.9
Cc1cc(N2CCN(C)CC2)nc2ccc(NC(=O)c3ccc(Br)o3)cc12,.,-4.6,33.5*,0.1,3.8
CCOC(=O)[C@]12CCCC=C1N(CCc1ccc(OC)c(OC)c1)C(=O)[C@H](CC(=O)N1CCCC1)C2,.,.,.,.,3.0
COc1ccc(CN(CCN(C)C)Cc2ccccc2)c(OC)c1,78.3*,-5.7,-0.5,1.9,-3.4
O=C(O)CCN1C(=O)c2ccc(NC(=O)c3cccs3)cc2C1=O,97.3,-1.4,0.5,1.8,-7.2
O=C(Nc1nc2cc3c(cc2s1)OCCO3)c1ccc(N2C(=O)CCC2=O)cc1,81.1*,-0.3,-1.3,-1.0,0.9
CC(=O)c1cccc(NC(=O)Cn2cnc(S(=O)(=O)N3CCC(C)CC3)c2)c1,82.4*,3.2,-2.3,2.3,7.2
SMILES,Pemphigus Ab inh,GSK3B inh,STK33 kinase inh,GSK3 alpha inh,MT1-MMP act inh
COc1cc(OC)cc(C(=O)OCc2cc3ccccc3[nH]c2=O)c1,80.0*,-0.2,0.0,0.6,-2.8
CC(C)c1cc(Cn2c3ccccc3c(=O)n2C(C)Cn2cc(-c3ccccc3)nn2)on1 (stereo unspecified),.,.,.,.,0.7
CC(C)CCNc1nc(N)c([N+](=O)[O-])c(NC2CCCCC2)n1,101.1,0.3,-1.4,0.0,2.4
N#Cc1c(-c2ccncc2)c2c([nH]c1=O)-c1ccccc1OC2,.,-3.4,-0.5,7.8,.
O=C(Cn1nnc(-c2ccccc2NC(=O)c2ccco2)n1)Nc1ccccc1,6.9*,1.0,-1.3,1.2,6.1
CC(C)(C)NCC(O)c1cc(O)cc(O)c1 (stereo unspecified),45.0*,1.2,0.4,3.0,1.2
CN1\C(=C/C=C/C=C/C=[N+](C)C)C(C)(C)c2ccccc21,66.2*,-7.0,.,.,-9.4
CC1(C(=O)NCc2ccccc2)CSCC(=O)N1Cc1cccc(C(F)(F)F)c1 (stereo unspecified),.,.,.,.,3.3
CC(=O)N1CCC(C(=O)N2c3ccccc3N=C(c3ccc(C(F)(F)F)cc3)C2C(=O)NC2CCCC2)CC1 (stereo unspecified),.,.,.,.,3.5
c1coc(C2=Nc3cccc4cccc(c34)N2)c1,78.3*,-9.1,1.8,-0.3,6.0
CCOC(=O)C1=C[C@@H](C(C)C)N(S(=O)(=O)c2ccc(C)cc2)[C@H]1c1ccc(C(F)(F)F)cc1,.,.,.,.,-4.0
CSc1ncccc1C(=O)OCc1cccc([N+](=O)[O-])c1,113.4,4.1,-2.5,-1.7,-0.6
Cc1ccc(NC(=O)Cn2c(=O)c3cccn3c3ccccc32)c(Cl)c1,31.9*,-0.2,-3.6,-1.2,3.3
S=C(NCCc1ccccc1)NC1CCC(NC(=S)NCCc2ccccc2)CC1 (stereo unspecified),70.6*,1.5,-2.3,0.5,3.6
CC(C)N1C(=O)c2ccccc2NC(=O)C1C(=O)NC1CC1 (stereo unspecified),.,.,.,.,1.0
Cn1ncc(Cl)c1C(=O)N/N=C/c1cc2c(cc1[N+](=O)[O-])OCO2,70.6*,3.6,-1.0,-3.2,0.4
O=C(NCCCc1ccccc1)c1cc(COc2ccc(F)cc2Cl)on1,34.6*,1.5,1.4,0.2,3.7
NC(Cc1ccc(F)cc1)c1csc(Nc2ccc(C(=O)c3ccccc3)cc2)n1 (stereo unspecified),.,.,.,.,-16.2
COc1ccc(NC(=O)c2ccc(-c3ccc(OC)cc3)s2)cc1,55.0*,-26.0,-0.3,0.6,.
O=C(O)c1ccc(-n2ncc3c2/C(=C/c2cccc([N+](=O)[O-])c2)CC3)cc1,91.3,0.2,0.3,-2.7,6.1
COCC(=O)Nc1cc(C)c2c(=O)oc3ccccc3c2n1,100.2,-0.1,-0.1,4.2,2.8
CC(=O)N1C(=O)/C(=C2\SC(=S)N(c3c(C)n(C)n(-c4ccccc4)c3=O)C2=O)c2ccccc21,66.8*,-0.3,-1.4,0.2,-5.4
Cc1cnc(C(=O)N2CCN(S(=O)(=O)c3cc(C(F)(F)F)cc(C(F)(F)F)c3)CC2)cn1,-16.9*,.,.,.,-3.2
Cc1ccc(C(=O)c2coc3ccc(OCC(=O)O)cc23)cc1,103.6,-71.5*,2.6,88.8*,-2.4
Cc1ccc(C(=O)NCCN2CCC(n3c(=O)[nH]c4ccccc43)CC2)cc1C,.,.,.,.,5.4
Cc1ccc2nc(-c3ccco3)c(CC(C)(C)C)n2c1,.,.,.,.,0.0
N#CCCn1cc(/C=N/O)c(-c2cccc([N+](=O)[O-])c2)n1,97.7,-26.1,-0.1,63.9*,-1.1
